The test system of one series is Human orthopneumovirus. The experiment in a line: Antiviral activity against Human respiratory syncytial virus infected in HeLa cells. The class given is functional, organism-based.
Series [1] can be described thus: Cytotoxicity against human HeLa cells by luminescence assay. It counts as cell-based.
The subject of the next series is Hepatitis C virus. The series is described as follows: Antiviral activity against Hepatitis C virus infected in […] cells by luciferase assay. It counts as functional, organism-based. The note with it: Hepacivirus hominis.
Series [2] relates to unidentified influenza virus. The series is described as follows: Antiviral activity against unidentified influenza virus assessed as inhibition of virus-induced cytopathic effect by cell-based assay. The class given is functional, organism-based.
The test system of another series is dengue virus type 2. The experiment in a line: Antiviral activity against Dengue virus 2 assessed as inhibition of virus-induced cytopathic effect by cell-based assay. The class given is functional, organism-based.
Series [3] deals with Human immunodeficiency virus 1. The series is described as follows: Antiviral activity against Human immunodeficiency virus 1 3B infected in MT4 cells by fluorescence analysis. It counts as functional, organism-based.
Series [4] can be described thus: Selectivity index, ratio of CC50 for HeLa cells to EC50 for Human respiratory syncytial virus. The class given is toxicity, cell-based. The conditions noted are these: read-out: Ratio CC50/EC50. Summed up: (§1)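 Ratio of CC50 to EC50. CC50 is the 50% cytotoxic concentration. EC50 is the concentration giving 50% inhibition of the virus-reduced signal relative to the uninfected cell control.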

In a further series the test system is Chikungunya virus. The series is described as follows: Antiviral activity against Chikungunya virus assessed as inhibition of virus-induced cytopathic effect by cell-based assay. The class given is functional. Summed up:
(§2)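 EC50 taken as the compound concentration giving 50% inhibition of the virus-reduced cell signal, relative to uninfected cell controls.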

Series [5] in a line: Selectivity index, ratio of CC50 for host cell to EC50 for Chikungunya virus. A digest of the protocol: (§3)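 SI calculated as CC50/EC50. CC50 is the 50% cytotoxic concentration in host cells. EC50 is the concentration giving 50% inhibition of the virus-reduced signal versus uninfected cell controls.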
The next series deals with Coxsackievirus. The experiment in a line: Antiviral activity against Coxsackievirus assessed as inhibition of virus-induced cytopathic effect by cell-based assay. The class given is functional, organism-based. Summed up: as §2
Series [6] is described as follows: Selectivity index, ratio of CC50 for host cell to EC50 for Coxsackievirus. Summed up: as §3
A short description of series [7]: Cytotoxicity human HEL299 cells by resazurin assay. It counts as cell-based, HEL 299.
Series [8] can be described thus: Selectivity index, ratio of CC50 for Hel299 cells to EC50 for Cytomegalovirus. The class given is toxicity, cell-based. The conditions noted are these: human, read-out: Ratio CC50/EC50. A digest of the protocol:
as §1

A further series deals with Cytomegalovirus. The experiment in a line: Antiviral activity against Cytomegalovirus infected in human Hel299 cells. The class given is functional, organism-based. The note with it: Human betaherpesvirus 5, HEL 299.
A short description of series [9]: Selectivity index, ratio of CC50 for HepG2 cells to EC50 for Hepatitis B virus. It counts as toxicity, cell-based. The conditions noted are these: human, read-out: Ratio CC50/EC50. A digest of the protocol:
as §1

The nature of series [10]: Cytotoxicity against human HepG2 cells by resazurin assay. The class given is cell-based.
A further series has as its system Hepatitis B virus. The series is described as follows: Antiviral activity against Hepatitis B virus infected in HepG2(2.2.15) by PCR analysis. The class given is functional, organism-based.

The text below walks through data of ChEMBL document CHEMBL2062436, “Design, synthesis, and antiviral evaluation of purine-β-lactam and purine-aminopropanol hybrids” (J Med Chem, 2012).

Structures are written as SMILES. The source made the active and inactive calls. The calls are words filed in the database; no cut-off is given here.

`O=C1[C@@H](OCc2ccccc2)[C@@H](c2ccc(Cl)cc2Cl)N1CCCn1cnc2c(NCc3ccccc3)ncnc21` (relative stereo) displayed an EC50 in the series with Human orthopneumovirus of 2.24 µM. This molecule yielded a CC50 in [1] of 40.1 µM. The outcome (in the series on Hepatitis C virus; in series [2]; in the series with dengue virus type 2; in series [3]) was inactive. Besides, the selectivity ratio in [4] came out at 17.9.

The molecule `CC(C)N1C(=O)[C@H](CCCn2cnc3c(NCc4ccccc4)ncnc32)[C@H]1c1ccccc1F` (relative stereo) returned an EC50 with Human orthopneumovirus of 7.79 µM. In addition, the CC50 in series [1] worked out at 75.6 µM. Besides, the result (in the series with Hepatitis C virus; in series [2]; with dengue virus type 2; in [3]) was inactive. For the same molecule, in series [4], the selectivity ratio was 9.71.

For `O=C1[C@@H](Oc2ccccc2)[C@@H](c2ccccc2)N1CCCn1cnc2c(NCc3ccccc3)ncnc21` (relative stereo), the EC50 in the series with Human orthopneumovirus stood at 8.05 µM; in the series with Chikungunya virus, 17.1 µM; in the series with Coxsackievirus it was 3.56 µM. In [1], this molecule returned a CC50 of 46.6 µM. Besides, the result (in the series on Hepatitis C virus; in series [2]; with dengue virus type 2; in series [3]) was inactive. Besides, the “Ratio CC50/EC50” value in [5] was over 5.75; in series [6], over 28.09. Also, in series [4], the selectivity ratio is 5.79.

Regarding `COc1ccccc1[C@@H]1[C@H](Oc2ccccc2)C(=O)N1CCn1cnc2c(NCc3ccccc3)ncnc21` (relative stereo), in the series with Chikungunya virus, the EC50 is 13 µM. Besides, the result (with Hepatitis C virus; in [2]; in the series on dengue virus type 2; in [3]) was inactive. The “Ratio CC50/EC50” value in series [5] is given as 4.53.

Regarding `CC(C)N[C@H](c1ccccc1)[C@H](CO)CCn1cnc2c(NCc3ccccc3)ncnc21` (relative stereo), the result (in the series on Hepatitis C virus; in series [2]; with dengue virus type 2; in [3]) was inactive.

For the molecule `O=C1[C@H](CCn2cnc3c(OCc4ccccc4)ncnc32)[C@@H](c2ccccc2)N1Cc1ccccc1`, the outcome (with Hepatitis C virus; in series [2]; in the series with dengue virus type 2; in series [3]) was inactive.

Turning to `CC(C)N1C(=O)[C@H](CCn2cnc3c(NCc4ccccc4)ncnc32)[C@H]1c1ccccc1` (relative stereo), the outcome (in the series on Hepatitis C virus; in [2]; with dengue virus type 2; in [3]) was inactive.

In the case of `O=C1[C@@H](Oc2ccccc2)[C@@H](c2ccc(Cl)cc2)N1CCn1cnc2c(NCc3ccccc3)ncnc21` (relative stereo), the outcome (with Hepatitis C virus; in [2]; with dengue virus type 2; in series [3]) was inactive.

For `O=C1[C@@H](Oc2ccccc2)[C@@H](c2ccccc2)N1CCn1cnc2c(NCc3ccccc3)ncnc21` (relative stereo), the result (with Hepatitis C virus; in [2]; in the series on dengue virus type 2; in series [3]) was inactive.

`O=C1[C@@H](Oc2ccccc2)[C@@H](c2ccccc2)N1CCCn1cnc2c(OCc3ccccc3)ncnc21` (relative stereo): the outcome (in the series with Hepatitis C virus; in [2]; with dengue virus type 2; in series [3]) was inactive. In series [7], this molecule returned a CC50 of 70.8 µM. Moreover, the selectivity ratio in series [8] stood at 4.13. Further, the EC50 worked out at 17.2 µM with Cytomegalovirus and 2.94 µM in the series on Coxsackievirus. Also, the “Ratio CC50/EC50” value in series [6] is listed as over 34.05.

Regarding `CO[C@@H]1C(=O)N(CCCn2cnc3c(NCc4ccccc4)ncnc32)[C@@H]1c1ccc(C(C)C)cc1` (relative stereo), the result (in the series on Hepatitis C virus; in series [2]; in the series on dengue virus type 2; in [3]) was inactive.

`O=C1[C@@H](OCc2ccccc2)[C@@H](c2ccccc2)N1CCn1cnc2c(NCc3ccccc3)ncnc21` (relative stereo): the selectivity ratio in [9] turned out to be 4.52. For the same molecule, the result (with Hepatitis C virus; in series [2]; in the series with dengue virus type 2; in series [3]) was inactive. This molecule yielded a CC50 in series [10] of over 50 µM. Also, the midpoint of the response in the series on Hepatitis B virus, the EC50, lay at 11.1 µM.

For the molecule `OC[C@@H](OCc1ccccc1)[C@H](NCCCn1cnc2c(NCc3ccccc3)ncnc21)c1ccc(Cl)cc1Cl` (relative stereo), the result (in the series with Hepatitis C virus; in series [2]; in the series on dengue virus type 2; in [3]) was inactive.

Consider `CCCN1C(=O)[C@H](CCCn2cnc3c(NCc4ccccc4)ncnc32)[C@H]1c1ccccc1` (relative stereo), for which the result (with Hepatitis C virus; in [2]; in the series on dengue virus type 2; in [3]) was inactive. For the same molecule, the CC50 in series [7] was 30.7 µM. In series [8], the selectivity ratio is 4.29. Besides, the EC50 was found to be 7.16 µM in the series on Cytomegalovirus and 2.77 µM in the series with Coxsackievirus. The “Ratio CC50/EC50” value in series [6] came out at 17.11.

In the case of `CO[C@H](CO)[C@H](NCCCn1cnc2c(NCc3ccccc3)ncnc21)c1ccc(C(C)C)cc1` (relative stereo), the outcome (with Hepatitis C virus; in series [2]; in the series with dengue virus type 2; in [3]) was inactive.

Regarding `CC(C)N1C(=O)[C@H](CCn2cnc3c(OCc4ccccc4)ncnc32)[C@H]1c1ccccc1` (relative stereo), the result (in the series on Hepatitis C virus; in [2]; in the series on dengue virus type 2; in series [3]) was inactive. The EC50 with Coxsackievirus turned out to be 4.17 µM. The “Ratio CC50/EC50” value in series [6] stood at 11.55.

For `OC[C@@H](Oc1ccccc1)[C@H](NCCCn1cnc2c(NCc3ccccc3)ncnc21)c1ccccc1` (relative stereo), the outcome (in the series with Hepatitis C virus; in [2]; with dengue virus type 2; in series [3]) was inactive.

Consider `CCCN[C@H](c1ccccc1)[C@H](CO)CCCn1cnc2c(NCc3ccccc3)ncnc21` (relative stereo), for which the outcome (in the series with Hepatitis C virus; in series [2]; with dengue virus type 2; in [3]) was inactive.

In turn, `CC(C)N[C@H](c1ccccc1F)[C@H](CO)CCCn1cnc2c(NCc3ccccc3)ncnc21` (relative stereo) had an EC50 in the series with Human orthopneumovirus of 23.6 µM. In addition, the CC50 in [1] was over 100 µM. In addition, the result (in the series on Hepatitis C virus; in [2]; with dengue virus type 2; in series [3]) was inactive. In series [4], the selectivity ratio was over 4.25.

With `OC[C@@H](Oc1ccccc1)[C@H](NCCn1cnc2c(NCc3ccccc3)ncnc21)c1ccc(Cl)cc1` (relative stereo), the EC50 in the series on Human orthopneumovirus came to 1.92 µM; with Chikungunya virus, 11.5 µM; with Hepatitis B virus, 3.47 µM. In addition, the selectivity ratio in [9] stood at 9.19; in series [4], 4.29. Further, the CC50 in series [1] was found to be 8.23 µM; in series [10] it was 31.9 µM. Besides, the outcome (with Hepatitis C virus; in series [2]; in the series with dengue virus type 2; in [3]) was inactive. Besides, the “Ratio CC50/EC50” value in series [5] amounted to 6.19.
